Results published in paper PMC8530978 (Bioorganic chemistry, 2021).
One block for each molecule: values may come before it.

Key:
[1] = test system: NCI sixty human tumor cell line panel; assay: NCI sixty human tumor cell line panel, single dose 10 μM; assay type: cell-based; conditions: for Mean % growth at 10 μM: mean growth percent over NCI 60 panel, single dose 10 μM; for activity at 10 µM: read-out: Mean % growth at 10 μM; for growth inhibition activity (in words): NCI 60 single dose 10 μM
[2] = target: HDAC1 (Homo sapiens, UniProt Q13547); assay: HDAC-Glo inhibitor testing with recombinant HDAC1; assay type: biochemical
Chain of HDAC1 (Q13547 whole entry): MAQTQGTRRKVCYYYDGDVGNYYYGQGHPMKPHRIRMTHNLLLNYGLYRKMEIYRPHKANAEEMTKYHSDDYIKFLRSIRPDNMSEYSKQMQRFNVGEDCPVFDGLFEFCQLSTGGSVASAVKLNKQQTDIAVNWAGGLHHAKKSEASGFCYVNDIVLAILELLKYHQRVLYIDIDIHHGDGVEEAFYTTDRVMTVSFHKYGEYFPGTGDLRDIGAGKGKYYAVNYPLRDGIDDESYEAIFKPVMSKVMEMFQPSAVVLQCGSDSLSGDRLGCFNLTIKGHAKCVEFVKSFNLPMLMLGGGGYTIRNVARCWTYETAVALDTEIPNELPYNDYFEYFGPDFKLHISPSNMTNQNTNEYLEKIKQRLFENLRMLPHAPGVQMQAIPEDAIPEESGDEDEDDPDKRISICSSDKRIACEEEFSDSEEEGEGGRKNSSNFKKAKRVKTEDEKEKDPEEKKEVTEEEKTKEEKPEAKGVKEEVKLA

[3] = target: HDAC2 (Homo sapiens, UniProt Q92769); assay: HDAC-Glo inhibitor testing with recombinant HDAC2; assay type: biochemical
Chain of HDAC2 (Q92769 whole entry): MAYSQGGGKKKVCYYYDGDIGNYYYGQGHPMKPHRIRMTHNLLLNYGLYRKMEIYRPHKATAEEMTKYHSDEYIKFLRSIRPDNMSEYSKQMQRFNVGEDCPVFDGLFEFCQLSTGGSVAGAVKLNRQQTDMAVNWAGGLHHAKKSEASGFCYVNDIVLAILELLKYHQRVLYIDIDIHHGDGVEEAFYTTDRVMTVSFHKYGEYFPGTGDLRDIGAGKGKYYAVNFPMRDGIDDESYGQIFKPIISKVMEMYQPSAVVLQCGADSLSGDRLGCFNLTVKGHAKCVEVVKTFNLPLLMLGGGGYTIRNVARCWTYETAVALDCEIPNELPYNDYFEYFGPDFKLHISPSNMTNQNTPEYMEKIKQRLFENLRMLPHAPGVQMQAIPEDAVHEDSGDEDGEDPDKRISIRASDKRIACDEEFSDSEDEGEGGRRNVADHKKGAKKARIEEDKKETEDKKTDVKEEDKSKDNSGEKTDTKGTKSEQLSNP

[4] = target: HDAC3 (Homo sapiens, UniProt O15379); assay: HDAC-Glo inhibitor testing with recombinant HDAC3; assay type: biochemical
Chain of HDAC3 (O15379 whole entry): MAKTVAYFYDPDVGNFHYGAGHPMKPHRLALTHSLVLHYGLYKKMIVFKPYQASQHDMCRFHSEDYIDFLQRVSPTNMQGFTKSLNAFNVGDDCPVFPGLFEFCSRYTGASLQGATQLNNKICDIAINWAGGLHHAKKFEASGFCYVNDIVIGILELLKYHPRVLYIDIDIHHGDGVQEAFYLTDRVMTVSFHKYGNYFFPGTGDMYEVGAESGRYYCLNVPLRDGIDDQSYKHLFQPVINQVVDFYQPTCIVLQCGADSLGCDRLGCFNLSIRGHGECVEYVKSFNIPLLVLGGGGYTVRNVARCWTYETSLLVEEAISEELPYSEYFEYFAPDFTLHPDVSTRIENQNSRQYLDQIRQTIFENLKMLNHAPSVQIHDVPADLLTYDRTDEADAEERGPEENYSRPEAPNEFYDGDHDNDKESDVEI
Chain of HDAC3 (Q9Y618 395-489 partner limits assumed): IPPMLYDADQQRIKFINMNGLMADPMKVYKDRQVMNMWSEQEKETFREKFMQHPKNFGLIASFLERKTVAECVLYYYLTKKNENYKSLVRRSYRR

[5] = target: T1, HDAC6 (Homo sapiens, UniProt Q9UBN7); assay: HDAC-Glo inhibitor testing with recombinant HDAC6; assay type: biochemical
T1 sequence (Q9UBN7 1-1215): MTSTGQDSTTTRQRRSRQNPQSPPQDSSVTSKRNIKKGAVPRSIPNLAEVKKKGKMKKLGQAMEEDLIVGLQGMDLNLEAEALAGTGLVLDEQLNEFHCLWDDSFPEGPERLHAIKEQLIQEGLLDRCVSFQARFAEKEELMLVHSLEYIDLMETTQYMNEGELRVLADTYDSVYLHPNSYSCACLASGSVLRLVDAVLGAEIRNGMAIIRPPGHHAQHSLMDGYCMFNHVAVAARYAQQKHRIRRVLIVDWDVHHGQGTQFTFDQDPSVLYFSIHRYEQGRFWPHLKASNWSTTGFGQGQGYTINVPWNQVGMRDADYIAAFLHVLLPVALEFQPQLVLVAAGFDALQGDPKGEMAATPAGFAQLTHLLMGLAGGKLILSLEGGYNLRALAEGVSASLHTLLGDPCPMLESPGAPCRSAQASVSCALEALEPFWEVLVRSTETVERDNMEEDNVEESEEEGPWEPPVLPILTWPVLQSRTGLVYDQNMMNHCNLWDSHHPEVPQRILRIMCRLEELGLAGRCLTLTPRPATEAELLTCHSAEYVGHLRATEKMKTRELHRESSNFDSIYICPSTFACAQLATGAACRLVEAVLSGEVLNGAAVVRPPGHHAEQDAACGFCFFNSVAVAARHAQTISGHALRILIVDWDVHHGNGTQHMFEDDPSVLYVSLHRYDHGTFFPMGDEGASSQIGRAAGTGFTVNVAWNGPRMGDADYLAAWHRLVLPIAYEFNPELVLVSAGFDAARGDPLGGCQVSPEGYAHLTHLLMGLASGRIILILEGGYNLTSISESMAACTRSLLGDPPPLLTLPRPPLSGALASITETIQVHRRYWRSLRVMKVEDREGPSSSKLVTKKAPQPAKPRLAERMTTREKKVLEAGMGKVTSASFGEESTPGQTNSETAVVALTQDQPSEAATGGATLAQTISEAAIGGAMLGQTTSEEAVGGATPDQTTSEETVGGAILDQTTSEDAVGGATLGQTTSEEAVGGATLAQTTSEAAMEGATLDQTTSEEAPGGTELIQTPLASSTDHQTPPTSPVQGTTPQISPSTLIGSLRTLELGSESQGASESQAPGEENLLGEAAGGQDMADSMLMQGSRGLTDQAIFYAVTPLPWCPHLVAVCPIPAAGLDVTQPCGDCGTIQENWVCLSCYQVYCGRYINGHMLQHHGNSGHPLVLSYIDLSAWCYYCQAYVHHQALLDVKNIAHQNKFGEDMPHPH

[6] = target: T2, HDAC8 (Homo sapiens, UniProt Q9BY41); assay: HDAC-Glo inhibitor testing with recombinant HDAC8; assay type: biochemical
T2 sequence (Q9BY41 1-377): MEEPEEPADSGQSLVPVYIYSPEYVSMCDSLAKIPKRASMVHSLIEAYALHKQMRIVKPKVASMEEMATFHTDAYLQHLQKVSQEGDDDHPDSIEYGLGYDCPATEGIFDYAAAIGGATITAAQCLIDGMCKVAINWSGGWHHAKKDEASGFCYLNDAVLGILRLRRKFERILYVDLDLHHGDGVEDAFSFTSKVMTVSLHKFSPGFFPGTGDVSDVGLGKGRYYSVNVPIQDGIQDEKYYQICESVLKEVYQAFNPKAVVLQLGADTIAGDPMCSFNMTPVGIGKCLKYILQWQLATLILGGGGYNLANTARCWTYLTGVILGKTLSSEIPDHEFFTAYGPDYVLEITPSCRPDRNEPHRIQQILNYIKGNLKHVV

[7] = test system: HeLaM cells; assay: Flow cytometry cell cycle analysis; assay type: cell-based; conditions: 72 hr post treatment (DMSO 14%)
Procedure, shortened: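 5 × 10^5 HeLaM cells plated, treated next day with test compound or DMSO for 24, 48 or 72 h. All cells (floating and attached) collected and fixed in 70% ethanol (final). […] 10 μg/ml, 30 min, 37 °C, then propidium iodide in PBS + 2% FBS. SubG1 gated; subG1 excluded before modeling live-cell cycle distribution.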

[8] = test system: mitotic spindle of HeLaM cells; assay type: cell-based; conditions: compound 10 μM + MG132 + ZM447439 (DMSO+MG132+ZM447439 3%)

Molecule: 4-(3-(2-Hydroxyphenyl)-3-oxopropyl)phenyl)-N-(naphthalen-1-yl)acetamide [HPE-33]
Mean % growth at 10 μM [1]: 91.98%

Molecule: O=C(Cc1ccc(/C=C/C(=O)c2ccccc2O)cc1)Nc1ccccc1 [HPE-32, (E)-2-(4-(3-(2-Hydroxyphenyl)-3-oxoprop-1-en-1-yl)phenyl)-N-phenylacetamide]
activity at 10 µM ([1]; Homo sapiens): 85.9%

Molecule: O=C(Cc1ccc(C(O)CC(=O)c2ccccc2O)cc1)Nc1ccccc1 (centres unmarked) [HPE-34, 2-(4-(1-Hydroxy-3-(2-hydroxyphenyl)-3-oxopropyl)phenyl)-N-phenylacetamide]
activity at 10 µM ([1]; Homo sapiens): 89.6%

Molecule: CN(C)c1ccc(NC(=O)Cc2ccc(/C=C/C(=O)c3ccccc3O)cc2)cc1 [HPE-35, (E)-N-(4-(Dimethylamino)phenyl)-2-(4-(3-(2-hydroxyphenyl)-3-oxoprop-1-en-1-yl)phenyl)acetamide]
activity at 10 µM ([1]; Homo sapiens): 85.9%

Molecule: O=C(Cc1ccc(/C=C/C(=O)c2ccccc2O)cc1)Nc1cccc2ccccc12 [HPE-36, (E)-2-(4-(3-(2-Hydroxyphenyl)-3-oxoprop-1-en-1-yl)phenyl)-N-(naphthalen-1-yl)acetamide]
activity at 10 µM ([1]; Homo sapiens): 96.2%

Molecule: O=C(Cc1ccc(/C=C/C(=O)c2ncc[nH]2)cc1)Nc1ccccc1 [IPE-1, (E)-2-(4-(3-(1H-Imidazol-2-yl)-3-oxoprop-1-en-1-yl)phenyl)-N-phenylacetamide]
activity at 10 µM ([1]; Homo sapiens): 45.3%
inhibition at 10 µM ([1]; Homo sapiens, read-out: growth inhibition at 10 μM): > 50%

Molecule: O=C(Cc1ccc(/C=C/C(=O)c2ncc[nH]2)cc1)NC1CCCCC1 [IPE-2, (E)-2-(4-(3-(1H-Imidazol-2-yl)-3-oxoprop-1-en-1-yl)phenyl)-N-cyclohexylacetamide]
activity at 10 µM ([1]; Homo sapiens): 70%
growth inhibition activity (in words) [1]: almost completely inactive

Molecule: COc1ccc(NC(=O)Cc2ccc(/C=C/C(=O)c3ncc[nH]3)cc2)cc1 [IPE-4, (E)-2-(4-(3-(1H-imidazol-2-yl)-3-oxoprop-1-en-1-yl)phenyl)-N-(4-methoxyphenyl)acetamide]
activity at 10 µM ([1]; Homo sapiens): 66.8%

Molecule: CN(C)c1ccc(NC(=O)Cc2ccc(/C=C/C(=O)c3ncc[nH]3)cc2)cc1 [IPE-5, (E)-2-(4-(3-(1H-imidazol-2-yl)-3-oxoprop-1-en-1-yl)phenyl)-N-(4-(dimethylamino)phenyl)acetamid]
activity at 10 µM ([1]; Homo sapiens): 52.1%

Molecule: O=C(Cc1ccc(/C=C/C(=O)c2ncc[nH]2)cc1)Nc1cccc2ccccc12 [IPE-6, (E)-2-(4-(3-(1H-imidazol-2-yl)-3-oxoprop-1-en-1-yl)phenyl)-N-(naphthalen-1-yl)acetamide]
activity at 10 µM ([1]; Homo sapiens): 76.3%

Molecule: O=C(Cc1ccc(/C=C/C(=O)c2ncc[nH]2)cc1)Nc1ccc(S(F)(F)(F)(F)F)cc1 [IPE-10, (E)-2-(-4(3-(1H-imidazol-2-yl)-3-oxoprop-1-en-1-yl)phenyl)-N-(4-pentafluorosulfaneyl)acetamide]
Mean % growth at 10 μM [1]: 64.07%

Molecule: O=C(Cc1ccc(/C=C/C(=O)c2ncc[nH]2)cc1)Nc1ccc(C(F)(F)F)cc1 [IPE-11, (E)-2-(4-(3-(1H-Imidazole-2-yl)-3-oxoprop-1-en-1-yl)phenyl)-N-(4-(trifluoromethyl)phenyl)acetamide]
activity at 10 µM ([1]; Homo sapiens): 23.5%

Molecule: O=C(Cc1ccc(/C=C/C(=O)c2ncc[nH]2)cc1)Nc1cc(F)c(F)c(F)c1 [IPE-12, (E)-2-(-4(3-(1H-imidazol-2-yl)-3-oxoprop-1-en-1-yl)phenyl)-N-(3,4,5-trifluorophenyl)acetamide]
activity at 10 µM ([1]; Homo sapiens): 51.1%

Molecule: O=C(Cc1ccc(/C=C/C(=O)c2ncc[nH]2)cc1)Nc1c(F)c(F)c(F)c(F)c1F [IPE-13, (E)-2-(-4(3-(1H-imidazol-2-yl)-3-oxoprop-1-en-1-yl)phenyl)-N-(perfluorophenyl)acetamide]
activity at 10 µM ([1]; Homo sapiens): 91.8%

Molecule: O=C(Cc1ccc(/C=C/C(=O)c2ncc[nH]2)cc1)Nc1cc(C(F)(F)F)cc(C(F)(F)F)c1 [IPE-14, (E)-2-(-4(3-(1H-imidazol-2-yl)-3-oxoprop-1-en-1-yl)phenyl)-N-(bis(3,5-trifluoromethyl)phenyl)acetamide]
Mean % growth at 10 μM [1]: 77.21%

Molecule: Cn1ccnc1C(=O)/C=C/c1ccc(CC(=O)NC2CCCCC2)cc1 [IPE-15, (E)-N-Cyclohexyl-2-(4-(3-(1-methyl-1H-imidazol-2-yl)-3-oxoprop-1-en-1-yl)phenyl)acetamide]
activity at 10 µM ([1]; Homo sapiens): 57.7%

Molecule: Cn1ccnc1C(=O)/C=C/c1ccc(CC(=O)Nc2ccc(Cl)cc2)cc1 [IPE-17, (E)-N-(4-chlorophenyl)-2-(4-(3-(1-methyl-1H-imidazol-2-yl)-3-oxoprop-1-en-1-yl)phenyl)acetamide]
activity at 10 µM ([1]; Homo sapiens): 19.3%

IC50 [2]: > 100 µM
IC50 [3]: > 100 µM
IC50 [4]: > 100 µM
IC50 [5]: > 100 µM
IC50 [6]: > 100 µM
Molecule: Cn1ccnc1C(=O)/C=C/c1ccc(CC(=O)Nc2ccc(Br)cc2)cc1 [IPE-18, (E)-N-(4-Bromophenyl)-2-(4-(3-(1-methyl-1H-imidazol-2-yl)-3-oxoprop-1-en-1-yl)phenyl)acetamide]
activity at 10 µM ([1]; Homo sapiens): 19.9%

Molecule: O=C(Cc1ccc(/C=C/C(=O)c2nccn2Cc2ccccc2)cc1)Nc1ccc(F)cc1 [IPE-20, (E)-2-(4-(3-(1-Benzyl-1H-imidazol-2-yl)-3-oxoprop-1-en-1-yl)phenyl)-N-(4-fluorophenyl)acetamide]
activity at 10 µM ([1]; Homo sapiens): 54.7%

Molecule: CCn1ccnc1C(=O)/C=C/c1ccc(CC(=O)Nc2ccc(F)cc2)cc1 [IPE-21, (E)-2-(4-(3-(1-Ethyl-1H-imidazol-2-yl)-3-oxoprop-1-en-1-yl)phenyl)-N-(4-fluorophenyl)acetamide]
activity at 10 µM ([1]; Homo sapiens): 29.2%

Molecule: Cn1ccnc1C(=O)/C=C/c1ccc(CC(=O)Nc2ccc(C(F)(F)F)cc2)cc1 [IPE-23, (E)-2-(4-(3-(1-methyl-1H-imidazol-2-yl)-3-oxoprop-1-en-1-yl)phenyl)-N-(4-(trifluoromethyl)phenyl)acetamide]
activity at 10 µM ([1]; Homo sapiens): 13%

Molecule: O=C(Cc1ccc(CCC(=O)c2ncc[nH]2)cc1)Nc1ccccc1 [IPE-28, 2-(4-(3-(1H-imidazol-2-yl)-3-oxopropyl)phenyl)-N-phenylacetamide]
activity at 10 µM ([1]; Homo sapiens): 92.8%
growth inhibition activity (in words) [1]: virtually inactive

remaining activity at 100 µM ([6]; read-out: HDAC8 activity remaining): 20 to 60%
Molecule: Cn1ccnc1C(=O)C1CC1c1ccc(CC(=O)Nc2ccc(Br)cc2)cc1 (centres unmarked) [IPE-29, N-(4-bromophenyl)-2-(4-(2-(1-methyl-1H-imidazole-2-carbonyl)cyclopropyl)phenyl)acetamide]
activity at 10 µM ([1]; Homo sapiens): 98.7%
growth inhibition activity (in words) [1]: virtually inactive

Molecule: O=C(Cc1ccc(/C=C/C(=O)c2ncccn2)cc1)Nc1ccccc1 [PPE-31, (E)-2-(4-(3-Oxo-3-(pyrimidin-2-yl)prop-1-en-1-yl)phenyl)-N-phenylacetamide]
activity at 10 µM ([1]; Homo sapiens): 99.1%

Molecule: O=C(Cc1ccc(/C=C/C(=O)c2nccs2)cc1)Nc1ccccc1 [TPE-30, (E)-2-(4-(3-Oxo-3-(thiazol-2-yl)prop-1-en-1-yl)phenyl)-N-phenylacetamide]
activity at 10 µM ([1]; Homo sapiens): 84.3%
growth inhibition activity (in words) [1]: inactive

Molecule: CN1CCc2c(c3ccccc3n2Cc2ccc(C(=O)NO)cc2)C1 [Tubastatin A, reference compound]
subG1 population [7]: little effect on subG1
spindle collapse [8]: did not produce the same aberrant spindle
